Screening results (PubChem BioAssay)
SIAE inh – blocks human sialic acid acetylesterase; Q9HAT2; SIAE FP-Rh probe binding, fluorescence polarization; inhibition, % at 9.66 µM; hit rate 0.69% among 370,000;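 active = inhibition above a cutoff: mean of compounds within the control limits plus 3 SD of those, cut at about 17% in these data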;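 note: 0% = plate median of compound wells and 100% = probe without SIAE protein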
Target sequence (Q9HAT2 whole entry, looked up): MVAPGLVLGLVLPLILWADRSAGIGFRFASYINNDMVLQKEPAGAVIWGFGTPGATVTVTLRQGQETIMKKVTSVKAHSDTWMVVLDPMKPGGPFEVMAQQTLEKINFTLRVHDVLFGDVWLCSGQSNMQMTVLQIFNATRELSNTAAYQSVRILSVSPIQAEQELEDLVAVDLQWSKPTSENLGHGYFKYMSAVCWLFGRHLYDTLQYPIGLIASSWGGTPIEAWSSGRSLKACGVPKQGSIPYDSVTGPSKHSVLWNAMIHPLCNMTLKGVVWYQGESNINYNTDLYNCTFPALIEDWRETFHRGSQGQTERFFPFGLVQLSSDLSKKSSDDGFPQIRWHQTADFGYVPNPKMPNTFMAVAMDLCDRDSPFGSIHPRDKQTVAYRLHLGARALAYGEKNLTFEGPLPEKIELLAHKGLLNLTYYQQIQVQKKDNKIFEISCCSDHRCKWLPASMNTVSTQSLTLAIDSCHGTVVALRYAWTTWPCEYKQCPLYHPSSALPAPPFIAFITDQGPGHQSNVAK
rCAG RNA binder – molecules binding r(CAG) RNA repeats. r(CAG) RNA repeat, TO-PRO-1 dye displacement fluorescence. inhibition, % at 3 µM. hit rate 1.3% among 370,000;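 active = inhibition above the plate cutoff, the mean of all test compounds on that plate plus 3 SD, cut at about 35% in these data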;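 note: 0% = DMSO alone and 100% = 100 µM mitoxantrone as full dye displacement; higher means more dye released from RNA so lower well fluorescence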
PRMT1 inh – blocks human protein arginine methyltransferase 1 | Q99873 | recombinant PRMT1, activity-based probe fluorescence polarization | inhibition, % at 2.79 µM | hit rate 1.3% among 370,000 | AID 652257;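 active = inhibition above about 21% made by adding two undisclosed values, limit read from the data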
TCR-CD3 inh – inhibitors of human TCR-CD3 interaction. inhibition, % at 9.4 µM. hit rate 0.37% among 360,000. TAMRA-labeled TCR probe fluorescence, biochemical. AID 651800; in the data active = inhibition above about 19%;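 note: recombinant mutant TCR 2C K166C tagged with TAMRA read by polarization; 0% = receptor in buffer alone and 100% = receptor with positive control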
mABHD4 FP – inhibits mouse alpha/beta hydrolase domain 4 | Q8VD66 | purified mABHD4, FP-Rh probe fluorescence polarization | inhibition, % at 8.92 µM | hit rate 0.54% among 370,000;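 active = inhibition exceeding the mean over every tested compound plus 3 SD, cut at about 30% in these data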;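 note: 0% = plate median of compound wells and 100% = S159A mutant with DMSO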
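Material: mouse ABHD4 enzyme, wild type; Benchmarks: S159A mutant high control, sample median low control; Buffer or medium: HEPES pH 7.0, NaCl, Pluronic buffer; Signal: fluorescence polarization; Read-out: percent inhibition of probe binding, normalized to plate controls; Timing: pre-incubation 45 min, probe exposure 60 min, at 25 °C; Dosing: 8.92 µM, single dose.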
rCAG binder conf – r(CAG) RNA repeat binding, confirmation | TO-PRO-1 dye displacement fluorescence | inhibition, % at 3 µM | hit rate 70% among 4,300 | shares compounds with rCAG RNA binder;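 active = inhibition above a per-plate cutoff, the mean inhibition of sample wells plus 3 SD, cut at about 35% in these data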;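 note: loss of TO-PRO-1 fluorescence as compound displaces dye from 1x1 AA loop RNA; 0% = DMSO only wells and 100% = 100 µM mitoxantrone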
dCAG dye counter – DNA CAG dye complex inhibition counter-screen; shares compounds with rCAG RNA binder; d(CAG) DNA oligo TO-PRO-1 dye displacement, fluorescence; inhibition, % at 3 µM; hit rate 94% among 4,300; AID 652068;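 active = inhibition above its plate's cutoff, the mean test-well inhibition plus 3 SD, cut at about 4.8% in these data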;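 note: 0% = DNA dye mix with DMSO and 100% = 100 µM mitoxantrone; hits displace the dye from DNA and so lower well fluorescence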
DNA CAG DR – DNA CAG dye complex inhibition, dose response counter-screen. hit rate 20% among 250. IC50, µM. shares compounds with rCAG RNA binder. DNA CAG/GTC duplex TO-PRO-1 dye displacement fluorescence. AID 686960; in the data active = IC50 below about 10 µM
The depositor's hits bear a star; i = inactive; . = no result shown. An excerpt weighted towards active compounds, which were near 3.3% of everything screened.

SMILES	SIAE inh	rCAG RNA binder	PRMT1 inh	TCR-CD3 inh	mABHD4 FP	rCAG binder conf	dCAG dye counter	others
Cc1ccccc1N1CCN(S(=O)(=O)c2nnc(NC(=O)c3ccco3)s2)CC1	-17	43*	-8	0	-5	72*	26*	DNA CAG DR=i
Cc1ccnc2c(N3C(=O)C4C5c6ccccc6C(c6ccccc65)C4C3=O)cccc12 (stereo unspecified)	0	47*	-3	4	2	3	4.4*
N=c1n(CCN2CCOCC2)c2ccccc2n1CC(=O)c1cccc([N+](=O)[O-])c1	2	3	8	3	4	.	.
COc1ccc2c(ccc[n+]2[O-])c1	8	2	2	4	8	.	.
Cc1ccc(-n2cnnn2)c2cccnc12	4	-1	-3	-1	-3	.	.
CCc1nnc(NS(=O)(=O)c2ccc(NC(=O)Nc3ccc(OC)cc3)cc2)s1	-3	54*	-5	0	7	25	6.9*
CC1=NN(c2ccccc2)C(=O)C1/C=C1\NC(=S)NC1=O (stereo unspecified)	6	55*	20	1	5	72*	36*
COc1ccc(S(=O)(=O)C(C#N)c2nc3ccccc3nc2N2CCCC(C)C2)cc1 (stereo unspecified)	-2	68*	20	-14	-2	68*	35*
CCn1c(=O)c([N+](=O)[O-])c(NCCN(C)C)c2ccccc21	-3	1	-2	-4	0	.	.
CC1(C(=O)NS(=O)(=O)c2ccc(Cl)s2)CCN1C(=O)C1(c2ccc(Cl)cc2)CC1 (stereo unspecified)	1	54*	7	-9	-1	49*	14*
COCC#Cc1ccc(CC[C@H]2O[C@H]3CC[C@H](CO)O[C@H]3C[C@H]2n2cc(C(C)(C)O)nn2)cc1	0	-1	-3	.	-2	.	.
O=C(CN(C(=O)OCC1c2ccccc2-c2ccccc21)[C@@H](Cc1ccccc1)C(=O)O)OCc1ccc(C(=O)NCc2ccccc2)cc1	-1	61*	1	.	-21	70*	27*	DNA CAG DR=>30
COc1ccc(-c2sc(C(=O)c3ccc(Cl)cc3Cl)cc2CC(=O)O)cc1	-10	54*	-1	-5	-20	56*	17*
Cc1cc(C)nc(SC(C(=O)O)c2ccccc2)n1 (stereo unspecified)	-4	-2	2	-3	-7	.	.
CC(C)(C)OC(=O)C(Oc1ccccc1[N+](=O)[O-])C(=O)OC(C)(C)C	1	-2	7	-6	-6	.	.
N#Cc1c(-c2ccc(Cl)cc2)cc(-c2cccs2)nc1SCC(=O)O	-22	66*	7	10	-11	62*	25*
CCOc1ccc(S(=O)(=O)Nc2ccccc2C(=O)N/N=C/c2c(OC)ccc3ccccc23)cc1	-70	62*	-2	11	-50	42*	19*
CC(/C=C1\SC(=S)N(CCCC(=O)Nc2ccc(C(=O)O)cc2)C1=O)=C\c1ccccc1	-71	74*	-2	10	-115	85*	53*
O=C(COc1ccccc1C(=O)O)Nc1nc2ccc([N+](=O)[O-])cc2s1	-10	40*	-2	-7	-5	37*	12*
COc1ccc(C(=O)NNC(=S)NC(=O)c2ccc(OC)cc2)cc1	5	9	-4	11	3	.	.
CCOc1ccc(/C=C2\SC(=S)N(NS(=O)(=O)c3ccc(C)cc3)C2=O)cc1OC	-11	83*	1	3	-12	76*	41*
CCCCOCCCNC(=O)C[C@H]1C[C@@]2(C(=O)OC)C(=C[C@H](C3CCCC3)O[C@@H]2C)N(Cc2cccc3ccccc23)C1=O	0	8	5	.	-4	.	.
